Results taken from ChEMBL document CHEMBL4325921, “Potent Triazolopyridine Myeloperoxidase Inhibitors” (ACS Med Chem Lett, 2018).
Active and inactive are the calls of the source. The calls are words filed in the database; no cut-off is given here.

Key:
[1] = target: T1, Myeloperoxidase (Homo sapiens, UniProt P05164); assay: Inhibition of human PMN leukocytes MPO peroxidation activity using H2O2 as substrate preincubated for 10 mins followed by H2O2 addition and measured for 15 mins by amplex red reagent based assay
T1 sequence (P05164 whole entry): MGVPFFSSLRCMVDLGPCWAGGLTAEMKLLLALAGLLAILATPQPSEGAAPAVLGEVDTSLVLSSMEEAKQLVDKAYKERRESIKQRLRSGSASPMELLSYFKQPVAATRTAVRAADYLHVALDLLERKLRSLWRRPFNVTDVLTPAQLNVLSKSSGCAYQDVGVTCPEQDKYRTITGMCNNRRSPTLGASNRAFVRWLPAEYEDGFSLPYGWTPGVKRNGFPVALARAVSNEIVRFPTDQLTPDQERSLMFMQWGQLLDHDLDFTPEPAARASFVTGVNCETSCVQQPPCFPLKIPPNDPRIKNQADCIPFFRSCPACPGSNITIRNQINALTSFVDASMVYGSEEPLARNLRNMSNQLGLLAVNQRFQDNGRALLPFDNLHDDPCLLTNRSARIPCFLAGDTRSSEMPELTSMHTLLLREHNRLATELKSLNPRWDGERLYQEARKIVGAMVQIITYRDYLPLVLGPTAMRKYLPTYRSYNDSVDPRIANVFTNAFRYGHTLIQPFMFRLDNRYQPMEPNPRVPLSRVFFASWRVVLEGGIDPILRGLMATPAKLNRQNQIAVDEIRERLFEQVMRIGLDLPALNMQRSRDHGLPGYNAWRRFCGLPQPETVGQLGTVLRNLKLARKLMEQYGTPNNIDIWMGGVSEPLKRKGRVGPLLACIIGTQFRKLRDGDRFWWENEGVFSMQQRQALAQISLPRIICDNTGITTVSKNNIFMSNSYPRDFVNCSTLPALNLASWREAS

[2] = target: Cytochrome P450 3A4 (Homo sapiens, UniProt P08684); assay: Inhibition of CYP3A4 (unknown origin); type: ADME
Chain of Cytochrome P450 3A4 (P08684 whole entry): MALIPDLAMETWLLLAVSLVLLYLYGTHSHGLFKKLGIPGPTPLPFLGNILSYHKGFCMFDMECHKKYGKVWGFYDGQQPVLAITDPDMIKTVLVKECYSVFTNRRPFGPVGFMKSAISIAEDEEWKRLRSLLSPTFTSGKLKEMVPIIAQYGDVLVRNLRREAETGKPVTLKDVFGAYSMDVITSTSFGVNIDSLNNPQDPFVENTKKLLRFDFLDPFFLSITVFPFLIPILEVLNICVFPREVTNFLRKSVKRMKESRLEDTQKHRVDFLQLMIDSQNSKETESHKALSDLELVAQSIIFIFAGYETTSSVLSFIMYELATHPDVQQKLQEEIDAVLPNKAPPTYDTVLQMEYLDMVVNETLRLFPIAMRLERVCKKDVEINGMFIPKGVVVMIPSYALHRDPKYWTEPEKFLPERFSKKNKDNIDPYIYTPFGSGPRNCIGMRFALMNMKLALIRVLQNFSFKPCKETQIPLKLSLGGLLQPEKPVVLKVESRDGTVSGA

[3] = target: T1, Myeloperoxidase; assay: Inhibition of human PMN leukocytes MPO chlorination activity using H2O2 as substrate preincubated for 10 mins followed by H2O2 addition and measured for 15 mins in presence of NaCl by aminophenyl fluorescein based assay
[4] = AUC in mouse at 3 mg/kg, po after 8 hrs; type: ADME, organism-based; set-up: dose 3 mg/kg, time < 8 hr, route oral; conditions: in vivo
[5] = Half life in pH 1 solution; type: physicochemical
[6] = target: T2, Methylated-DNA--protein-cysteine methyltransferase (Homo sapiens, UniProt P16455); assay: Inhibition of recombinant human N-terminal His-tagged MGMT (1 to 207 residues) expressed in Escherichia coli using O-6-benzylguanine as substrate after 30 mins by LC-MS analysis; conditions: 0.5 h
T2 sequence (P16455 whole entry): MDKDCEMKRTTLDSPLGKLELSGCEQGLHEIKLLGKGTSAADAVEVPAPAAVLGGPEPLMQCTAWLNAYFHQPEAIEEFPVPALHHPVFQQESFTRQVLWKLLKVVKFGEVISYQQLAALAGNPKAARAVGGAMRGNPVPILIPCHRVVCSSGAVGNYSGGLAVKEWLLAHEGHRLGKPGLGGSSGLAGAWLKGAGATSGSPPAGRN

[7] = Plasma concentration in human MPO transgenic mouse model of PMA-induced acute inflammation at 10 mg/kg, po; type: ADME, organism-based; conditions: in vivo
[8] = Plasma concentration in human MPO transgenic mouse model of PMA-induced acute inflammation at 30 mg/kg, po; type: ADME, organism-based; conditions: in vivo
[9] = Protein binding in mouse plasma; type: ADME, cell-free; conditions: read-out: PPB (converted)
[10] = target: T3, Eosinophil peroxidase (Homo sapiens, UniProt P11678); assay: Inhibition of human EPX bromination activity assessed as reduction in H2O2 catalyzed 3-bromo tyrosine formation from tyrosine and potassium bromide preincubated for 10 mins followed by tyrosine/potassium bromide/H2O2 addition measured after 15 mins by RP-UPLC analysis
T3 sequence (P11678 whole entry): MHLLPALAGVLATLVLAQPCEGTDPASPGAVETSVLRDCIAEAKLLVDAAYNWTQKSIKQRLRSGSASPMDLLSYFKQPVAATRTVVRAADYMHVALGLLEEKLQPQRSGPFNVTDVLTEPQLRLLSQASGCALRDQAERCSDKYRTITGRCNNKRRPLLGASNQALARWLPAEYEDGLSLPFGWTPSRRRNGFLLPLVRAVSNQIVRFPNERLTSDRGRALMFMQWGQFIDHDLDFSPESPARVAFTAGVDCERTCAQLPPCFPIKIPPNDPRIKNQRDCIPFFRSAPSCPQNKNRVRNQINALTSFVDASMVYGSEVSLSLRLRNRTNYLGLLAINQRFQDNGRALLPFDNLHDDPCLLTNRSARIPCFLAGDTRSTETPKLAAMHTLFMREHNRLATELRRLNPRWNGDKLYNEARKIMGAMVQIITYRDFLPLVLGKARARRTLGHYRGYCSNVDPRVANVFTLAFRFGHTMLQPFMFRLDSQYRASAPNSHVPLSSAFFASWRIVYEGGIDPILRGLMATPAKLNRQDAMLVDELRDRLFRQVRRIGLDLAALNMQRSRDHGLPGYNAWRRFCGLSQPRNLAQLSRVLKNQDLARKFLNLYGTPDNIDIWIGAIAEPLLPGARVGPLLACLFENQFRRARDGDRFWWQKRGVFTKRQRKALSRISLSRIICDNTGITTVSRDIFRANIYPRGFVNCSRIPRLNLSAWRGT

[11] = Cmax in mouse at 3 mg/kg, po; type: ADME, organism-based; set-up: dose 3 mg/kg, route oral; conditions: in vivo
[12] = target: Lactoperoxidase (Homo sapiens, UniProt P22079); assay: Inhibition of human LPO assessed as reduction in H2O2 catalyzed 3,5-iodo tyrosine formation from 3-iodotyrosine and potassium iodide preincubated for 10 mins followed by tyrosine/potassium bromide/H2O2 addition measured after 15 mins
Chain of Lactoperoxidase (P22079 whole entry): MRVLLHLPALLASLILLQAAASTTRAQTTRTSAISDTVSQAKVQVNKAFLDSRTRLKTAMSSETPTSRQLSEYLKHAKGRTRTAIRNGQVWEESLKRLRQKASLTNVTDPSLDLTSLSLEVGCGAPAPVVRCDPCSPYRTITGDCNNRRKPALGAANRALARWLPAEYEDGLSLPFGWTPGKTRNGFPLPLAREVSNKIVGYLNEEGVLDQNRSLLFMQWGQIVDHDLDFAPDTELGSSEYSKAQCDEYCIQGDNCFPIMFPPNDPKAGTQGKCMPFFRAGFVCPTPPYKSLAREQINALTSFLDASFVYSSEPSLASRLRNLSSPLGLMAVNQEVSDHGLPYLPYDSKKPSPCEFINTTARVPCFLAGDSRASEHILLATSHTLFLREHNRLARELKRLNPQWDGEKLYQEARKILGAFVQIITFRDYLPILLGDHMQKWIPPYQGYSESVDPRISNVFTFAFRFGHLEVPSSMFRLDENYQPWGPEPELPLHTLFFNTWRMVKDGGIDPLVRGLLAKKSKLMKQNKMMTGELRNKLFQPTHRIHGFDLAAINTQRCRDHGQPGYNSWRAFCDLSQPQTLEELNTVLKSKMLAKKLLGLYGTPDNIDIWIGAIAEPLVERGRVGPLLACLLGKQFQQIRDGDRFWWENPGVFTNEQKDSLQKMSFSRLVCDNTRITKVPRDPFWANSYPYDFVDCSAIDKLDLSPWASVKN

[13] = Protein binding in human plasma; type: ADME, cell-free; conditions: read-out: PPB (converted)
[14] = test system: Mus musculus; assay: (§1) In vivo inhibition of PMA-stimulated MPO in human MPO transgenic mouse model of acute inflammation assessed as reduction in hypochlorous acid production in blood at 30 mg/kg, po administered 20 mins prior to PMA stimulation and measured after 2 mins by luminol chemiluminescence assay relative to control; type: functional
In short: (§2)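 Mice were dosed with test compound, then given PMA 20 minutes later to stimulate MPO through neutrophil degranulation. After 2 minutes, blood samples were treated with luminol. Chemiluminescence was read as MPO-dependent hypochlorous acid production.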

[15] = target: T4, Thyroid peroxidase (Homo sapiens, UniProt P07202); assay: Inhibition of human TPO assessed as reduction in H2O2 catalyzed 3,5-iodo tyrosine formation from 3-iodotyrosine and potassium iodide preincubated for 10 mins followed by tyrosine/potassium bromide/H2O2 addition measured after 15 mins
T4 sequence (P07202 whole entry): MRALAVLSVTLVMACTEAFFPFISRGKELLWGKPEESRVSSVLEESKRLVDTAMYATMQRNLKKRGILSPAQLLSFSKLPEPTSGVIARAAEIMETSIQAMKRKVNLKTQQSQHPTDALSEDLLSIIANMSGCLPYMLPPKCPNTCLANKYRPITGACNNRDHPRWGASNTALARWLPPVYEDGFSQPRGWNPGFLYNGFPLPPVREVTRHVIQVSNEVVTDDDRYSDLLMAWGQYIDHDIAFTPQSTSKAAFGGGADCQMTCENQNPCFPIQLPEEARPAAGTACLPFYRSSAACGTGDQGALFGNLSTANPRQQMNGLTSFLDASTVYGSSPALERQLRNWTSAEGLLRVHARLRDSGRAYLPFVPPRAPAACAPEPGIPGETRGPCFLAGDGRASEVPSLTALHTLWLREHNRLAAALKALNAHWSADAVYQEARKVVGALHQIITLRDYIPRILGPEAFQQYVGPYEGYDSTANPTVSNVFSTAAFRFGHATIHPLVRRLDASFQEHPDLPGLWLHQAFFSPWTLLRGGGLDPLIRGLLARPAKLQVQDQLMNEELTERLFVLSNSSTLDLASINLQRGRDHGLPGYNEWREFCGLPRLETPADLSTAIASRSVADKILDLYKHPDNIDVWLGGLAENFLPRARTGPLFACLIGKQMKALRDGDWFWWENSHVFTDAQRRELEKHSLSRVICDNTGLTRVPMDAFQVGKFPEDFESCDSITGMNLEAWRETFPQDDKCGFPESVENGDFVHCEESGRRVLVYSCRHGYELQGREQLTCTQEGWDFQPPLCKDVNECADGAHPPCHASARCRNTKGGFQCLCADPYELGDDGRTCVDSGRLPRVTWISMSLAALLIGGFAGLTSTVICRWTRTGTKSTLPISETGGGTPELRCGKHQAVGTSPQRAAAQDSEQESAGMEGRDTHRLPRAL

[16] = test system: Mus musculus; assay: In vivo inhibition of PMA-stimulated MPO in human MPO transgenic mouse model of acute inflammation assessed as reduction in hypochlorous acid production in blood administered orally 20 mins prior to PMA stimulation and measured after 2 mins by luminol chemiluminescence assay; type: functional, organism-based; in short: as §2
[17] = test system: Mus musculus; assay: as §1, with “10” for “30”; type: functional; in short: as §2
[18] = test system: Mus musculus; assay: In vivo inhibition of […] in mouse model of acute inflammation at 10 to 30 mg/kg, po; type: functional, organism-based

Cc1c(COc2cc(N)nc3[nH]nnc23)cccc1-c1cccc(F)c1
IC50 [1]: 23 nM

Nc1cc(OCc2cc(-c3cccc(F)c3)ccc2Cl)c2nn[nH]c2n1
IC50 [2]: 60 nM | IC50 [1]: 24 nM

Nc1cc(OCc2ccc(Cl)cc2)c2nn[nH]c2n1
IC50 [1]: 26 nM

Cc1nn(-c2ccccc2)nc1COc1cc(N)nc2[nH]nnc12
IC50 [2]: 370 nM | IC50 [1]: 27 nM

Cc1c(COc2cc(N)nc3[nH]nnc23)cccc1-c1ccn(C)n1
IC50 [2]: 1500 nM | IC50 [1]: 26 nM

Nc1cc(OCc2ccccc2F)c2nn[nH]c2n1
IC50 [1]: 30 nM

Nc1cc(SCc2nn(-c3ccccc3)nc2C(F)F)c2nn[nH]c2n1
IC50 [1]: 8.5 nM

Nc1cc(OCc2ccccc2)c2nn[nH]c2n1
IC50 [3]: 50 nM | AUC at 8 h [4]: 11 µM·h | half-life [5]: > 100 h | inhibition (INH) [6]: Active | IC50 [1]: 36 nM

Nc1cc(OCc2ncc(-c3ccccc3)o2)c2nn[nH]c2n1
IC50 [1]: 290 nM

Nc1cc(OCc2nn(-c3ccccc3)nc2CO)c2nn[nH]c2n1
IC50 [1]: 250 nM

Nc1cc(SCc2c(Cl)cccc2Cl)c2nn[nH]c2n1
IC50 [1]: 4.6 nM

Nc1cc(OCc2c(Cl)cccc2Cl)c2nn[nH]c2n1
IC50 [1]: 6.7 nM

Nc1cc(SCc2ccccc2F)c2nn[nH]c2n1
concentration [7]: 21 µM | IC50 [3]: 6.8 nM | concentration [8]: 70 µM | AUC at 8 h [4]: 18 µM·h | fraction unbound [9]: 0.192 | IC50 [10]: 22 nM | Cmax [11]: 17 µM | IC50 [1]: 8.7 nM | IC50 [12]: > 8000 nM | fraction unbound [13]: 0.02 | inhibition in vivo at 30 mg/kg [14]: 74% | IC50 [15]: 4000 nM | inhibition [16]: Dose-dependent effect | inhibition in vivo at 10 mg/kg [17]: 50% | inhibition [18]: Active

Nc1cc(OCc2cccc(Cl)c2)c2nn[nH]c2n1
IC50 [1]: 21 nM

Nc1cc(OCc2ccccc2-n2cccn2)c2nn[nH]c2n1
IC50 [1]: 26 nM

Cn1cc(-c2cccc(COc3cc(N)nc4[nH]nnc34)c2)cn1
IC50 [1]: 78 nM

Nc1cc(OCc2cccc(-c3ccccc3F)c2)c2nn[nH]c2n1
IC50 [1]: 160 nM

CS(=O)(=O)c1ccccc1COc1cc(N)nc2[nH]nnc12
IC50 [1]: 720 nM

Nc1cc(OCc2cccc(-c3cccc(F)c3)c2)c2nn[nH]c2n1
IC50 [1]: 21 nM

Nc1nc(OCc2ccccc2)c2[nH]nnc2n1
IC50 [3]: 110 to 190 nM | AUC at 8 h [4]: 22 µM·h | fraction unbound [9]: 0.127 | half-life [5]: 2.8 h | IC50 [10]: 17 nM | Cmax [11]: 31 µM | inhibition (INH) [6]: Active | IC50 [12]: > 100000 nM | fraction unbound [13]: 0.006 | IC50 [15]: 42000 nM

Nc1cc(OCc2ccccc2Cl)c2nn[nH]c2n1
IC50 [1]: 26 nM

Nc1cc(OCc2cn(-c3ccccc3)nn2)c2nn[nH]c2n1
IC50 [1]: 400 nM

Cn1ccc(-c2cccc(COc3cc(N)nc4[nH]nnc34)c2)n1
IC50 [1]: 21 nM

Nc1cc(OCc2nn(-c3ccccc3)nc2C(F)F)c2nn[nH]c2n1
IC50 [1]: 12 nM
